According to ChEMBL document CHEMBL4229392, “An Efficient Buchwald-Hartwig/Reductive Cyclization for the Scaffold Diversification of Halogenated Phenazines: Potent Antibacterial Targeting, Biofilm Eradication, and Prodrug Exploration” (J Med Chem, 2018):
pIC50: −log10 of the molar value. In brackets after ≈: the same amount, converted by molar mass. Activity calls are given as the source filed them. The calls are words filed in the database; no cut-off is given here.

How the values were obtained:
[1] = Hemolytic activity in human RBC at 200 uM after 1 hr relative to control; format: ADME, cell-based, Erythrocyte; details: red blood cells (erythrocytes), read-out: Activity
In short: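 Human RBCs drawn fresh into EDTA were washed three times in Tris-buffered saline (0.01 M Tris, 0.155 M NaCl, pH 7.2). 2% hRBC suspension was added to compound from DMSO stock, final 200 µM, for 1 h at 37 °C, then centrifuged and supernatant OD405 read. Scaled between DMSO (0%) and Triton X (100%). Three independent experiments.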

[2] = system: Staphylococcus epidermidis; assay: Antibacterial activity against methicillin-resistant Staphylococcus epidermidis ATCC 35984 after 16 to 18 hrs by broth microdilution method; format: functional
[3] = system: Staphylococcus aureus; assay: Antibacterial activity against methicillin-resistant Staphylococcus aureus 2 after 16 to 18 hrs by broth microdilution method; format: functional
In short: (§1)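 CLSI broth microdilution in Lysogeny Broth, eleven two-fold dilutions spanning 0.10–100 µM; ~10^5 cells per well from log-phase culture; DMSO vehicle (top 1% v/v). MIC = lowest concentration preventing growth after 16–18 h at 37 °C, supported by OD600; three independent experiments.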

[4] = system: Mycobacterium tuberculosis; assay: Antibacterial activity against Mycobacterium tuberculosis H37Ra ATCC 25177 after 7 days; format: functional; details: H37Ra ATCC 25177, 168 h
In short: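 M. tuberculosis H37Ra grown two weeks in Middlebrook 7H9, diluted to OD600 0.01; two-fold serial dilutions 0.024–50 µM (streptomycin positive control, 0.16–340 µM); final DMSO 0.5%. Incubated 7 days at 37 °C; MIC = lowest concentration with no growth, OD600 recorded; three independent experiments.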

[5] = system: Staphylococcus aureus; assay: Antibacterial activity against methicillin-resistant Staphylococcus aureus BAA-1707 after 16 to 18 hrs by broth microdilution method; format: functional; in short: as §1
[6] = system: Enterococcus faecium; assay: Antibacterial activity against vancomycin-resistant Enterococcus faecium ATCC 700221 after 16 to 18 hrs by broth microdilution method; format: functional; in short: as §1
[7] = system: HeLa; assay: Cytotoxicity against human HeLa cells after 24 hrs by LDH release assy; format: cell-based
In short: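 HeLa cells in DMEM with 10% FBS at 37 °C, 5% CO2, dosed at 70-80% confluence with compound diluted in medium at 25, 50 and 100 µM for 24 h. Supernatant mixed with LDH reaction mixture, 30 min at room temperature, stopped, A490 read. Triton X-100 (2% v/v) as maximal-release control, medium only as no-death control, DMSO as vehicle. Three independent experiments.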

[8] = Metal chelating activity assessed as compound-Fe2+ complex formation at 5 mM by UV-vis spectrometry
In short: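 HP solutions given ammonium iron(II) sulfate hexahydrate; UV-vis scans 300–700 nm in 2 nm steps, λmax 374 nm. Loss of absorbance at 374 nm taken as loss of free hydroxyphenazine and formation of phenazine–iron(II) complex.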

[9] = Selectivity index, ratio of IC50 for human HeLa cells to MIC for methicillin-resistant Staphylococcus aureus BAA-1707; format: toxicity; details: read-out: Selectivity Index
In short: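 HeLa cells in DMEM + 10% FBS, 37 °C, 5% CO2, at 70–80% confluence exposed 24 h to 25, 50 and 100 µM; LDH release read at 490 nm (Triton X-100 2% maximum, medium-only minimum); three independent experiments. Index = HeLa IC50 divided by MRSA BAA-1707 MIC.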

[10] = system: Staphylococcus aureus; assay: Induction of biofilm eradication of methicillin-resistant Staphylococcus aureus 2 after 24 hrs by calgary biofilm device method; format: functional
In short: (§2)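 Calgary device: biofilms established 24 h at 37 °C from mid-log culture diluted 1,000-fold in TSBG (0.5% glucose), washed, exposed 24 h to 2-fold serial dilutions, then peg lid moved to fresh TSBG for 24 h recovery. MBEC = lowest concentration giving no turbidity; at least three independent experiments.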

[11] = system: Staphylococcus aureus; assay: Bactericidal activity against methicillin-resistant Staphylococcus aureus BAA-44 planktonic cells after 24 hrs by calgary biofilm device method; format: organism-based
In short: (§3)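 Biofilms grown 24 h at 37 °C on Calgary device pegs from mid-log culture diluted 1,000-fold in TSB + 0.5% glucose; washed pegs challenged 24 h at 37 °C with 2-fold serial dilutions. Challenge medium subcultured into fresh TSBG overnight; MBC = concentration without visible turbidity; at least three independent experiments.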

[12] = system: Staphylococcus aureus; assay: Bactericidal activity against methicillin-resistant Staphylococcus aureus 2 planktonic cells after 24 hrs by calgary biofilm device method; format: organism-based; in short: as §3
[13] = system: Staphylococcus epidermidis; assay: Bactericidal activity against methicillin-resistant Staphylococcus epidermidis ATCC 35984 planktonic cells after 24 hrs by calgary biofilm device method; format: organism-based; in short: as §3
[14] = system: Staphylococcus aureus; assay: Induction of biofilm eradication of methicillin-resistant Staphylococcus aureus BAA-44 after 24 hrs by calgary biofilm device method; format: functional; in short: as §2
[15] = system: Staphylococcus epidermidis; assay: Induction of biofilm eradication of methicillin-resistant Staphylococcus epidermidis ATCC 35984 after 24 hrs by calgary biofilm device method; format: functional; in short: as §2
[16] = system: Enterococcus faecium; assay: Induction of biofilm eradication of vancomycin-resistant Enterococcus faecium ATCC 700221 after 24 hrs by calgary biofilm device method; format: functional; in short: as §2
[17] = system: Staphylococcus aureus; assay: Induction of biofilm eradication of methicillin-resistant Staphylococcus aureus BAA-1707 after 24 hrs by calgary biofilm device method; format: functional; in short: as §2
[18] = system: Enterococcus faecium; assay: Bactericidal activity against vancomycin-resistant Enterococcus faecium ATCC 700221 planktonic cells after 24 hrs by calgary biofilm device method; format: organism-based; in short: as §3
[19] = system: Staphylococcus aureus; assay: Bactericidal activity against methicillin-resistant Staphylococcus aureus BAA-1707 planktonic cells after 24 hrs by calgary biofilm device method; format: organism-based; in short: as §3
[20] = Half life in human serum by LC-MS analysis; format: ADME, cell-free
In short: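 Human serum pre-warmed to 37 °C, spiked with prodrug from 10 mM DMSO stock plus internal standard, vortexed, then held 1 to 60 min. At each time point, acetonitrile with 0.5% formic acid was added to precipitate proteins. Released active HP was quantified as its ratio to internal standard against standard curves.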

[21] = Stability in lysogeny broth at 37 degC up to 16 hrs by UV-vis spectrophotometric method; format: physicochemical
In short: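 Compound from 10 mM DMSO stock was added to LB pre-warmed to 37 °C and incubated at 37 °C. At each time point it was extracted with an equal volume of ethyl acetate, and UV-vis spectra were scanned from 200 to 700 nm in 2 nm steps.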

| SMILES | hemolysis at 1 h, 200 µM [1] [%] | MIC [2] [µM] | MIC [3] [µM] | MIC [4] [µM] | MIC [5] [µM] | MIC [6] [µM] | pIC50 [7] | MBEC [10] [µM] | MBC [11] [µM] | MBC [12] [µM] | MBC [13] [µM] | MBEC [14] [µM] | MBEC [15] [µM] | MBEC [16] [µM] | MBEC [17] [µM] | MBC [18] [µM] | MBC [19] [µM] | also measured |
| --- | --- | --- | --- | --- | --- | --- | --- | --- | --- | --- | --- | --- | --- | --- | --- | --- | --- | --- |
| Cc1cc(C)c2nc3c(Br)cc(Br)c(O)c3nc2c1 | 2.2 | 0.1 (≈ 0.0382 µg/mL) | 0.3 (≈ 0.115 µg/mL) | 50 (≈ 19.1 µg/mL) | 0.075 to 0.08 (≈ 0.0287 to 0.0306 µg/mL) | 0.2 (≈ 0.0764 µg/mL) | < 4.00 |  |  |  |  |  |  |  |  |  |  |  |
| Cc1ccc2nc3c(Br)cc(Br)c(O)c3nc2c1C |  | > 100 |  |  | > 100 | > 100 |  |  |  |  |  |  |  |  |  |  |  | Activity [8]: inactive |
| Cc1ccc2nc3c(O)ccc(Br)c3nc2c1 |  | 12.5 (≈ 3.61 µg/mL) |  | 25 (≈ 7.23 µg/mL) | 12.5 (≈ 3.61 µg/mL) | 25 (≈ 7.23 µg/mL) | < 4.00 |  |  |  |  |  |  |  |  |  |  | selectivity ratio [9]: > 8 |
| Oc1c(Br)cc(Br)c2nc3ccccc3nc12 | ≤ 1 |  |  | 25 (≈ 8.85 µg/mL) |  | 6.25 (≈ 2.21 µg/mL) | < 4.00 | 100 | 37.5 (≈ 13.3 µg/mL) | 50 (≈ 17.7 µg/mL) | 50 (≈ 17.7 µg/mL) | 150 | 100 | 9.38 | 150 | 23.5 (≈ 8.32 µg/mL) | 18.8 to 37.5 (≈ 6.66 to 13.3 µg/mL) |  |
| CC1=C(C)C(=O)C(COC(=O)OCOc2c(Br)cc(Br)c3nc4ccccc4nc23)=C(C)C1=O | ≤ 1 | 2.35 (≈ 1.39 µg/mL) |  |  | 2.35 (≈ 1.39 µg/mL) | 9.38 (≈ 5.54 µg/mL) |  |  |  |  | 37.5 (≈ 22.1 µg/mL) |  | 150 | 9.38 | 75 | 12.5 (≈ 7.38 µg/mL) | 25 (≈ 14.8 µg/mL) | half-life [20]: 6.3 min; Stability [21]: Stable |
| CCc1ccc2nc3c(O)c(Br)cc(Br)c3nc2c1 | 3 | 0.1 (≈ 0.0382 µg/mL) | 0.59 (≈ 0.225 µg/mL) | 6.25 (≈ 2.39 µg/mL) | 0.1 (≈ 0.0382 µg/mL) | 2.35 (≈ 0.898 µg/mL) | < 4.30 | 150 | 75 (≈ 28.7 µg/mL) | 75 (≈ 28.7 µg/mL) | 50 (≈ 19.1 µg/mL) | 75 | 75 |  | 150 | 50 (≈ 19.1 µg/mL) | 75 (≈ 28.7 µg/mL) |  |
